Experimental data reported in ChEMBL document CHEMBL1141613, “Conception of myeloperoxidase inhibitors derived from flufenamic acid by computational docking and structure modification” (Bioorg Med Chem, 2008).

Legend:
Myeloperoxidase = biological target: T1, Myeloperoxidase (Homo sapiens, UniProt P05164); experiment: Inhibition of chlorinating activity of recombinant myeloperoxidase by taurine assay; format: single protein format
T1 sequence (P05164 whole entry): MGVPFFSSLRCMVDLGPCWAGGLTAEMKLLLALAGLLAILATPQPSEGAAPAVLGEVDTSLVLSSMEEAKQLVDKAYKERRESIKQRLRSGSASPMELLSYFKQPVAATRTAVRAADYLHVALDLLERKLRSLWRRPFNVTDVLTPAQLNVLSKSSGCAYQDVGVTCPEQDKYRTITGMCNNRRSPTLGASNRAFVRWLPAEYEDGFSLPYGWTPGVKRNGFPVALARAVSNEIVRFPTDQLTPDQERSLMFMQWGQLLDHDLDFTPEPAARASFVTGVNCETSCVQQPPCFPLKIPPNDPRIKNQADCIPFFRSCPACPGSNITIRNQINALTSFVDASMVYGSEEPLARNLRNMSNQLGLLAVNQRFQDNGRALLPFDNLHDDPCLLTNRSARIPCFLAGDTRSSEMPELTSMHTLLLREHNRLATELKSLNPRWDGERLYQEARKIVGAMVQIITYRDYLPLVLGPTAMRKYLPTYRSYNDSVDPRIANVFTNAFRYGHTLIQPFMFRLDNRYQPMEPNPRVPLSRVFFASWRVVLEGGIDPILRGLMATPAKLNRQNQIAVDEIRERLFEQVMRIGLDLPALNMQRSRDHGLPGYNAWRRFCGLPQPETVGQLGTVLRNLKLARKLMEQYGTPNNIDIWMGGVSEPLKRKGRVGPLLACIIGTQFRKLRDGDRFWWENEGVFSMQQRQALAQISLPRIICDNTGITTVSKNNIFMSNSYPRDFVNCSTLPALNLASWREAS
How it was run: (§1)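 Recombinant MPO (~25 nM) in pH 7.4 phosphate (10 mM)/NaCl 300 mM with taurine (15 mM) and compound (0–20 μM) at 37 °C; started with H2O2 (100 μM), stopped after 5 min with catalase. Taurine chloramine measured with TNB. No inhibitor = 0%, no H2O2 = 100%. At least 3 determinations. IC50 from three-parameter sigmoid fit.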

[1] = biological target: T2, Myeloperoxidase (Homo sapiens) (UniProt P05164); experiment: Inhibition of chlorinating activity of recombinant myeloperoxidase at 2 uM by taurine assay; how it was run: as §1
T2 sequence (whole entry): T1 sequence (P05164 whole entry)

[2] = biological target: T2, Myeloperoxidase (Homo sapiens); experiment: Inhibition of chlorinating activity of recombinant myeloperoxidase at 4 uM by taurine assay; how it was run: as §1
[3] = biological target: T2, Myeloperoxidase (Homo sapiens); experiment: Inhibition of chlorinating activity of recombinant myeloperoxidase at 0.5 uM by taurine assay; how it was run: as §1
[4] = Hypochlorous acid scavenging activity at 2 uM by taurine assay; format: functional
How it was run: (§2)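 No enzyme; HOCl (60 μM) added to pH 7.4 phosphate buffer (10 mM phosphate/300 mM NaCl) with taurine (15 mM) and compound (0.5, 1, 2, 4 μM) at 37 °C. Catalase added after 5 min. Taurine chloramine quantified with 0.45 mM TNB.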

[5] = Hypochlorous acid scavenging activity at 4 uM by taurine assay; format: functional; how it was run: as §2
[6] = biological target: T2, Myeloperoxidase (Homo sapiens); experiment: Inhibition of chlorinating activity of recombinant myeloperoxidase at 1 uM by taurine assay; how it was run: as §1
[7] = Hypochlorous acid scavenging activity at 0.5 uM by taurine assay; format: functional; how it was run: as §2
[8] = LDL oxidation at 300 uM by ELISA
[9] = Hypochlorous acid scavenging activity at 1 uM by taurine assay; format: functional; how it was run: as §2
[10] = LDL oxidation at 30 uM by ELISA
[11] = LDL oxidation at 15 uM by ELISA
[12] = LDL oxidation at 5 uM by ELISA

SMILES	IC50 (Myeloperoxidase) [µM]	inhibition [1] [%]	inhibition [2] [%]	inhibition [3] [%]	Activity [4] [%]	Activity [5] [%]	inhibition [6] [%]	Activity [7] [%]	level, % of control [8] [%]	Activity [9] [%]	level, % of control [10] [%]	level, % of control [11] [%]	level, % of control [12] [%]
O=C(O)c1cc(F)ccc1Nc1cccc(C(F)(F)F)c1	1.8	63	76	37	1.9	3	49	3.3	9	2	–	–	–
NCCCC(=O)Nc1ccc(C(=O)O)c(Nc2cccc(C(F)(F)F)c2)c1	5.5	35	49	12	2	1	21	1	–	2	–	–	–
O=C(O)c1cc(Cl)ccc1Nc1cccc(C(F)(F)F)c1	1.6	57	74	29	2	1	42	1	112	0.4	–	–	–
O=C(O)c1cc(Br)ccc1Nc1cccc(C(F)(F)F)c1	1.8	65	79	36	3	4.9	51	3	29	2	–	–	–
O=C(O)c1ccccc1Nc1cccc(C(F)(F)F)c1 [FLUFENAMIC ACID]	1.8	52	64	25	1.6	1.7	40	2	10	1.1	23	82	97
Nc1ccc(C(=O)O)c(Nc2cccc(C(F)(F)F)c2)c1	–	–	–	–	2	3	–	1	29	2	56	70	79
O=C(CCCO)Nc1ccc(C(=O)O)c(Nc2cccc(C(F)(F)F)c2)c1	> 100	12.2	20	8.5	-1	1	12	0	–	0	–	–	–
CC(=O)Nc1ccc(C(=O)O)c(Nc2cccc(C(F)(F)F)c2)c1	14	33	42	12	2	1	24	1	29	2	61	86	122
O=C(O)c1ccc([N+](=O)[O-])cc1Nc1cccc(C(F)(F)F)c1	5	43	55	29	1	2	29	0	16	0	135	143	121
O=C(O)c1cc(O)ccc1Nc1cccc(C(F)(F)F)c1	–	–	–	–	2.5	2	–	2	53	2	–	–	–
O=C(O)c1cccc(Nc2cccc(C(F)(F)F)c2)c1C(=O)O	> 100	–	–	–	–	–	–	–	–	–	–	–	–
O=C(O)/C=C/C(=O)Nc1ccc(C(=O)O)c(Nc2cccc(C(F)(F)F)c2)c1	> 100	0.1	0.3	0.3	0	2	0.6	-1	–	-1	–	–	–
O=C(Nc1ccc(C(=O)O)c(Nc2cccc(C(F)(F)F)c2)c1)c1ccccc1	58	25	35	11	0	2	15	1	–	0	–	–	–
